Test system: MS2 coat protein
Assay: apparent Kd, MS2 coat protein; higher = weaker binding; RNA-MaP array; FMN 200 µM where present
Summary of the method: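 Designs were transcribed by stalled E. coli RNA polymerase on Illumina sequencing-chip clusters. They were titrated with SNAP-549-labelled MS2 coat protein from 0.7 or 1.5 nM, doubling to 3 µM, in 100 mM Tris-HCl pH 7.5, 80 mM KCl, 4 mM MgCl2, BSA, DTT, yeast tRNA and Tween-20, without and then with constant ligand. The apparent Kd is the median of filtered per-cluster fits after normalisation of green signal to red-channel RNA signal and control-cluster median Fmax.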

[1] = designed as: OFF switch for flavin mononucleotide, no ligand
[2] = ligand present: flavin mononucleotide, designed as: OFF switch for flavin mononucleotide
[3] = designed as: ON switch for flavin mononucleotide, no ligand
[4] = ligand present: flavin mononucleotide, designed as: ON switch for flavin mononucleotide

Sequence | apparent Kd [1] [µM] | apparent Kd [2] [µM] | apparent Kd [3] [µM] | apparent Kd [4] [µM]
CAGAGGAUGUAAGGAUAUCGUCAGGAAUACUGACGAGAAGGUACAUGAGGAUCACCCAUGUAUAUGAAAGAUAAUAAACCUCUG | 0.0144 | 0.0172 | – | –
GCUAGUGCAGGAUAUGCGUGGGAUGUUAUCCAUUUUCAUCUACAUGAGGAUCACCCAUGUAGAAGGGCACCCUU | 0.0293 | 0.11 | – | –
UAAAUGUGAGGAUAUCAGGUGUGCUAGCGAACUGGUACAUCUGAGAAGGCACAUGAGGAUCACCCAUGUUCCUU | 0.017 | 0.0615 | – | –
GGAUAGGACAGAGGAUAUACGUGCUAGAUAUACUAGCAAAAUUUCCUCACAUGAGGAUCACCCAUGUAGAAGGCUGUCCUAUCG | 0.0156 | 0.399 | – | –
AACAAUCUAUCUGAGGAUAUCAUGUCAAAGACAUGAGGAUCACCCAUGUUGCAGGAAACUGCUCAUGAGAAGGCAGAUAGAUUGA | – | – | 0.614 | 0.0437
UGGUGUGAAUAGGAUAUGAACUCUGCCAGGAUAUCAGAAGGGUUUACAUGAGGAUCACCCAUGUCAUCCACUGC | 0.0188 | 0.0189 | – | –
AACAGUACAGGAUAUACAUGAGGAUCACCCAUGUGAGAAUUAUGUGGCGUACCACAAAGUAGAAGGGUACUGGA | 0.0817 | 0.308 | – | –
UUAAAUCAUGUAGGAUAUGCAUGGCGAAGCUACGCAGAAGGACAUGAGGAUCACCCAUGUUAUAGCUACCGAUUAAGGUGGCAA | 0.0929 | 0.246 | – | –
GGGUAAUAUCGAGGAUAUGUCUAGACACAUGAGGAUCACCCAUGUAUGUGUAUAGAAGGCGAUAUUAACAGCAUGUUACAUGGG | – | – | 0.291 | 0.0605
UACUCAUGUGAGAAGGGACGUAUCUCCAUGAGGGCAGGGCUAUUAGGGAAGUCAGGAUAUCACAUGAGGAUCACCCAUGUGACG | 0.00691 | 0.00733 | – | –
CUUAUGUGAGGAUAUGGUGUUGGUCACAGGAAAAAGAUUCUCCAGAAGGCACAUGAGGAUCACCCAUGUAGUGA | 0.0894 | 0.0712 | – | –
GCAGGGUAUGAGAAGGCAUAAUUUAUCUUACCACAUGUUUACAUGAGGAUCACCCAUGUUUCCAAUGAGGAUAUCAUACCGUGC | 0.0109 | 0.00989 | – | –
AGCUACGUUUCGUAGCAGUGUCAUCGAGAAGGCCUUAUAACAUGAGGAUCACCCAUGUUAACAUGGGAGGAUAUCGAUGAUACA | – | – | 0.0105 | 0.00534
ACAAUAGUAUCACAUGUAUUACAUGAGGAUCACCCAUGUAACUAGGAUAUGUUUUAAAAUUUACAACAGAAGGAGUUAUUAUGU | 0.0082 | 0.0146 | – | –
GUAGAGUAGUGAGGAUAUACGAGUUCGAUAGAACGGCGAUCCAUUAAUACAUGAGGAUCACCCAUGUAGAAGGCACUUCUCUAC | 0.0064 | 0.0693 | – | –
GUGGUCAGACAUGAGGAUCACCCAUGUGGAAUAAAUAACGGACAGGAUAUAGAAUAUAGGAUAUACUAGAAGGGUUGAUUGGUG | – | – | 0.0557 | 0.0573
CCUCGACAUGAGGAUCACCCAUGUCAGGAUAUUGUGUCUCGGGUUUUUUACCGAAAGGCGAGAAGGGAUGUGUG | 0.0161 | 0.021 | – | –
AUCCGACAUGAGGAUCACCCAUGUCAGGAUAUGGACUGACACCGAAAGGAUGGAGGAACCAGAAGGGACUGGGC | 0.0325 | 0.0478 | – | –
CUGAUGUCAGGAUAUCGGUGGCUCACUUGUGUGUGCCAGACCGAGAAGGGACAUGAGGAUCACCCAUGUCUUUA | 0.0202 | 0.0462 | – | –
GCCAUCACGUGAGGAUAUGCUCCCGUUUCGGGAGCAGAAGGCAUGUCAUAAGACAUGAGGAUCACCCAUGUAGAUAAGAUGGCA | – | – | 0.236 | 0.0124
UGGCGCAUGUGAGGAUAUAAUGGGUAGUAACUAUUAGAAGGUACAUGAGGAUCACCCAUGUACUUGGGUUUAUCAGGAACUCCU | 0.00702 | 0.0067 | – | –
GUCAGCAAAUAAGGAUAUACAACACUGCUUCGGCAGUGUAUUAAGAUCACAUGAGGAUCACCCAUGUAGAAGGUAUAAGCUGAU | 0.00698 | 0.0245 | – | –
CCUAGUUGGUAAGGAUAUCCUACACUGUUCUGACCCGUGCAAGCUACAUGAGGAUCACCCAUGUGGGAGAAGGUGCGUCAACGU | 0.0127 | 0.0119 | – | –
UGAAAUCAUGUAGGAUAUGCAUGGCGAAGCUACGCAGAAGGACAUGAGGAUCACCCAUGUUAUAGCUACCCAGUUCGGUGGCAA | 0.141 | 0.118 | – | –
UUUGCAACAUGAGGAUCACCCAUGUAGGAUAUCGCUAUUGUAAUCAUGAAACAUGAUUACAAUAGCGAGAAGGACAUAUGCAAA | 0.00754 | 0.0104 | – | –
GAGCCUCCGUAGAAGGCCGCGGAAUUCGAACGCGGAGGAUAUACAUGAGGAUCACCCAUGUGAAAGUGGAAAGAUAAAACGCUU | 0.0124 | 0.0304 | – | –
UGUGCGUUGAUCUUCGAUCGGUGUACAUGAGGAUCACCCAUGUAGGAUAUUCAAAGACGCAGAUAGGAGAAGGACAUCGGUUUU | 0.018 | 0.0198 | – | –
CAGUACUGAGGAUAUACAUGAGGAUCACCCAUGUGUUCCAGCUAGGAAACUAGCAAAAGUAGAAGGUAGUACUG | 0.0137 | 0.0565 | – | –

Sequence | apparent Kd [1] [µM] | apparent Kd [2] [µM] | apparent Kd [3] [µM] | apparent Kd [4] [µM]
GUCAGCUCGUGAGGAUAUACAUGUGCUGGAGACAGCAUUAUAUUUUUCACAUGAGGAUCACCCAUGUAGAAGGCACGAGCUGAU | 0.0165 | 0.0274 | – | –
GAUCGUAUCCUAGGAUAUUCAUUAAACAUGAGGAUCACCCAUGUUAAUUUGGGAGAAGGAGGAUACGAUCAACAGCGAAAGCUG | – | – | 0.0106 | 0.00515
UUUAUAAAGAAAGGAUAUAGUAUAAUAAUUUAAUUAGAAGGUUCACACAUGAGGAUCACCCAUGUAUGAGGAUCACCCAUGUAU | 0.0352 | 0.0291 | – | –
CGGUAUAUGAAGGGCGAAAGCCCACAUGAGGAUCACCCAUGUAGAAGGCGGGCCGCAACGCGGCCCGAGGAUAUACAAUAUACA | 0.0065 | 0.0124 | – | –
UUACAUACAAAGUUACAUGAGGAUCACCCAUGUUUAUUGGGAAGAAGGGUAACAGUAUUACAUAUAUAGGAUAUUUCACAAUUG | – | – | 0.333 | 0.181
UUGGACGUCGUAGGAUAUCUAGGAUAUUCCUACAUGAGGAUCACCCAUGUUGACAUGGAAGAAGGACAGAAGGACGAUGUCCAU | – | – | 0.0149 | 0.011
GCGCUUAUACAGAAGGCCAUAUACAUGAGGAUCACCCAUGUUAUUUGGUGGAGGAUAUGUUUUUUAUUACAGGUUGAUGAGCGC | – | – | 0.00758 | 0.00652
AGUGCCAUGUAGAAGGGAGAUCUGAUUCAGAUCUCAGGAUAUACAUGAGGAUCACCCAUGUAAAUGCACUGCACGAGAGUGCAA | 0.0125 | 0.0309 | – | –
CACUGCAAUGUAGGAUAUCGACUGGAUAACAGUCGAGAAGGACAUGAGGAUCACCCAUGUACUAAUAGUGAUAAUAAAGCAGUG | 0.0135 | 0.055 | – | –
CUUUUGUGAGGAUAUCAGUAGUAAAUAAAUAAAUUUACUACUGAGAAGGCACAUGAGGAUCACCCAUGUUCCUC | 0.0391 | 0.292 | – | –
AUAUUAUAGAUCCAUUUAUUCAACAUGAGGAUCACCCAUGUGCAGGAUAUCGUGUGUUUUAUAAACGAGAAGGGCAAAUUCAUU | 0.0319 | 0.0967 | – | –
GUUGACAGCACAGGAUAUGCGCAGUCUAUAUCACAUGAGGAUCACCCAUGUCGGCAACAGACCGAGCAGAAGGGUGCGAGUGUG | – | – | 0.235 | 0.0397
UGGUACUAGGGAGGAUAUGGGAAGAUACAUGAGGAUCACCCAUGUUUAAGAAUGCCGAGAGGUAACUAGAAGGCCCUAGUACCU | – | – | 0.455 | 0.0151
AAUAUGAGCUGGUAAAUAAAACCGACAUGAGGAUCACCCAUGUAGGAUAUCAGCACGAUAAGUGCUGAGAAGGACAUCCAGCUC | 0.0144 | 0.0167 | – | –
CUUUUGUGAGGAUAUUAGUAGUAAAUAAAUAAAUUUACUACUGAGAAGGCACAUGAGGAUCACCCAUGUUCCUC | 0.0367 | 0.328 | – | –
AGAAAACGAGGAUAUACGUGCAUAUUCUCGCCCAAUGGGCAACAUGAGGAUCACCCAUGUAGAAGGCGUAAAGA | 0.0374 | 0.0717 | – | –
UGUUGUUCAGGAUAUGAUGUUUUAUACAUGAGGAUCACCCAUGUGGGUCCUGAUUUGGCGUCAGAAGGGAAUGUUG | 0.108 | 0.222 | – | –
UAGCGCUGUCGAGAGGAUAUGCGGUGAUGGACAUGAGGAUCACCCAUGUUAGCGAUAGCAUUACGGUAGAAGGCUCUACAGCUGU | – | – | 0.245 | 0.036
GAUCGAAACACUCCUUACACUACAUGAGGAUCACCCAUGUAGCAGGAUAUCAUUGCUCCUCGCUGUGAGAAGGGCUACGGGCGA | 0.0073 | 0.014 | – | –
CUCCGGCGUGUAGGAUAUGGAUCCGAUUAGGAUCCAGAAGGACAUGAGGAUCACCCAUGUACAUGUAAACAGUCAUCACCGGAC | 0.00866 | 0.0676 | – | –
GCGUUACAUGAGGAUCACCCAUGUGAGGAUAUGGUGCGGUAGUGUCCUGUCGCGUACUCCAGAAGGCGCGGGUG | 0.137 | 0.24 | – | –
GAACGUGAGACGACCGUGGGUACAUGAGGAUCACCCAUGUGCAGAAGGCGAAUAUGACGAUGUGUCGAGGAUAUGCACAGCUCA | 0.0224 | 0.0976 | – | –
UAUAUGUCAGGAUAUCGAUUGGAAUGGAAUUUAGUUUUGGUCGAGAAGGGACAUGAGGAUCACCCAUGUUCCUC | 0.0309 | 0.134 | – | –
GGUGAAUGAACAUGAGGAUCACCCAUGUACAGGAAACUGAAUGAGGAUAUCCAUAGCAAAGCUAUGGAGAAGGCAUGGGUCACC | – | – | 0.302 | 0.0998
GCGUCUCCUGUCAGGAUAUGCACCGGCUCGCCGGCGUAGAAGGGACAUGAGGAUCACCCAUGUGGUCUACACUU | – | 0.339 | – | –
UUUAUGUGAGGAUAUAGUACUCCUUCUAUUAUUUUUGAGUACUAGAAGGCACAUGAGGAUCACCCAUGUAGUAC | 0.0225 | 0.0486 | – | –
GUAGAGUAAGGAUAUCGUGAAUAGGAUAGAAUGGUUAGAAACGAGAAGGUACAUGAGGAUCACCCAUGUAAUGU | 0.0207 | 0.0213 | – | –

From the EternaBench riboswitch data
